Fibroblast inh – blocks proliferation of human lung fibroblasts; AID 719; LL 47 human lung fibroblast viability, ATP luminescence; stronger effect = lower value; viability, % at 10 µM; hit rate 1.1% among 85,000;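 active = viability at or below 50% in the single dose screen; inactive = viability above 50%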;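 also: compound exposure lasted 72 h before the ATP readout; 100% = median luminescence of untreated cell-only wells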
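Benchmarks: Cell-only wells, no compound | Test system: LL 47 human lung fibroblasts, passage 12 or lower | Input: 1,150 cells/well | Measured by: CellTiter-Glo luminescence measuring cellular ATP | Medium: IMEM, 15% FBS supplement | Schedule: Overnight attachment after seeding, then 72 h compound exposure at 37 °C | Doses: Compound addition at 0.1% DMSO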
HCT116 bCat-KO – beta-catenin-lacking colon tumor cell growth suppression. hit rate 1.5% among 140,000. viability, % at 10 µM. HCT116 beta-catenin knockout viability, CellTiter-Glo, 60 h; stronger effect = lower value. AID 818;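 active = viability at or under a set limit, the compound median less 4 SD, cut at about 6% in these data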;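 also: 0% = Hyamine 1622 control at 20 µM and 100% = untreated cell control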
PTEN del growth – suppresses growth of cells with PTEN deletion; viability, % at 10 µM; HCT116 PTEN-null viability, CellTiter-Glo, 60 h; stronger effect = lower value; hit rate 1.2% among 140,000;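 active = viability at or below a set limit, 4 SD under the median of all tested compounds, cut at about 3.7% in these data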;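 also: PTEN knockout HCT116 line with beta catenin targeted HCT116 as companion control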
HUVEC prolif 384 – blocks proliferation of human endothelial cells; AID 648; viability, % at 10 µM (by protocol); HUVEC proliferation, CellTiter-Glo luminescence, 72 h; stronger effect = lower value; hit rate 1.1% among 86,000;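 active = viability at or below 30%; inactive = viability above 30%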;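 also: 100% = median luminescence of DMSO-only cell control wells on each plate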
PTK2B oligo ant – Pyk2 (human) oligomerization antagonism; Q14289; Q293 cells, Pyk2 FERM NanoBiT luminescence; stronger effect = lower value; z-score (the deposit names both 25 µM and 10 µM); hit rate 0.83% among 99,000; AID 1347419;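 active = Z-score of -3 or lower, scaled per plate to the spread of control and sample wells; inactive = z-score above -3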;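 also: negative z-score means lost luminescence so less FERM oligomerization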
H69AR inhibit – blocks growth of human H69AR lung tumor cells | hit rate 6% among 85,000 | viability, % at 10 µM | H69AR lung tumor viability, ATP luminescence, 72 h; stronger effect = lower value;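 active = viability at or below 40%; inactive = viability above 40%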;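 also: multidrug resistant small cell line overexpressing MRP-1 efflux transporter; 100% = mean luminescence of untreated control wells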
* hit, by the source's call; . = no result shown. Many of the other results were omitted from the sample, so hits are more common in it than they were.

SMILES	Fibroblast inh	HCT116 bCat-KO	PTEN del growth	HUVEC prolif 384	PTK2B oligo ant	H69AR inhibit
Cc1ccccc1OCC(O)CN1CCN(CCN2C(=O)c3cccc4cccc(c34)C2=O)CC1 (stereo unspecified)	.	41.4	30.9	.	.	.
NC(=O)Cn1c(S(=O)(=O)Cc2ccccc2)nc2ccccc21	102.2	.	.	104.7	0.01	93.3
CC(=O)N1CCN(c2nc3cc4c(cc3nc2NS(=O)(=O)c2ccccc2)OCCO4)CC1	100.4	92.1	91.8	88.5	-0.12	76.3
O=C1NC(c2ccccn2)Nc2sc3c(c21)CCC3 (stereo unspecified)	83.5	3.8*	1.8*	71.7	-0.18	42.8
CCOC(=O)Cn1nnnc1C(CC)N(Cc1cccs1)Cc1cc2cc(C)ccc2[nH]c1=O (stereo unspecified)	100.8	54.6	51.5	86.1	0.41	72.5
Cc1[nH]nc2c1C(c1ccc(-c3ccc(Cl)cc3)o1)C(C#N)=C(N)O2 (stereo unspecified)	.	1.3*	0.7*	.	.	.
CC1(C)CC(=O)C(C=Nc2ccc(O)cc2)=C(O)C1	87.5	96.0	92.0	93.8	-0.69	54.0
CC1=NNC(=O)/C1=C\c1cn(-c2ccccc2)nc1-c1cccs1	.	1.6*	1.5*	.	.	.
COc1ccc2cc(CN(Cc3ccco3)Cc3nnnn3C3CCCCC3)c(=O)[nH]c2c1	91.0	84.6	78.0	98.2	1.41	47.0
Cc1ccnc(N(C(=O)c2cccs2)C(=O)c2cccs2)c1	94.9	91.7	97.8	87.2	-0.12	71.1
O=C(c1ccccc1)C(CCC(CN1CCOCC1)C(=O)c1ccccc1)CN1CCOCC1 (stereo unspecified)	49.6*	1.9*	1.9*	36.0	-1.61	1.3*
CCn1c(-c2cc3c(C(F)(F)F)nn(C)c3s2)n[nH]c1=S	.	93.0	83.0	.	0.73	.
Cc1ccc(-c2nnc(SCC(=O)Nc3ccc(S(=O)(=O)N4CCCCCC4)cc3)o2)cc1	80.9	89.5	85.1	37.2	0.52	8.8*
CC1Cc2ccccc2N1C(=O)c1cc2c(=O)n3ccccc3nc2n1C (stereo unspecified)	92.2	61.3	41.5	52.2	-2.26	12.8*
CCCOc1ccc(C(=O)C(CN2CCCC2)c2ccccc2)cc1 (stereo unspecified)	.	1.3*	0.9*	.	.	.
COc1ccc(-c2cc3ccccc3oc2=O)cc1NC(=O)c1ccc([N+](=O)[O-])o1	.	31.1	28.1	.	-0.94	.
O=C(Nc1c(C(=O)Nc2cccc3ccccc23)cnn1-c1ccccc1)c1ccco1	96.3	81.1	84.1	87.1	-1.68	55.1
CCN1CCN(CC(=O)Nc2sc3c(c2C#N)CCC(C)C3)CC1 (stereo unspecified)	91.9	1.4*	1.5*	78.9	0.17	32.1*
O=C(c1c(Cl)nc2sccn12)N1CCN(c2cccc(Cl)c2)CC1	59.5	13.6	14.5	54.2	-0.52	19.3*
Cc1cccc(NC(=S)NNC(=O)c2ccco2)c1	.	97.7	96.2	.	0.31	.
CCC(=O)N1CCc2cc(S(=O)(=O)NC(C(=O)NC3CCCc4ccccc43)C(C)C)ccc21 (stereo unspecified)	.	95.8	85.5	.	.	.
Cc1ccc(N2CN(Cc3ccco3)CNC2=S)c(C)c1	.	100.9	98.0	.	.	.
c1ccc(Cc2nnc(-c3ccccc3)o2)cc1	9.6*	59.3	58.5	32.3	-1.39	92.3
CCc1ccc(-c2nc(CN3CCC(C(=O)N4CCN(c5ccccc5)CC4)CC3)c(C)o2)cc1	73.7	2.0*	2.4*	3.5*	-0.17	1.2*
Cc1cc(NC(=O)c2ccccc2F)n(-c2nc3ccccc3[nH]2)n1	70.5	74.4	70.5	92.2	-2.1	41.3
SMILES	Fibroblast inh	HCT116 bCat-KO	PTEN del growth	HUVEC prolif 384	PTK2B oligo ant	H69AR inhibit
COc1ccc(Oc2c(-c3ccc(O)cc3O)n[nH]c2C)cc1	89.1	96.9	99.2	104.9	-2.1	96.3
Cc1nn(Cc2ccc(Cl)cc2)c(C)c1NC(=O)CSc1nc2c(c(C(F)(F)F)n1)CCc1ccccc1-2	.	14.9	3.5*	.	-0.11	.
Cc1cccnc1NCc1ccc(O)c2ncccc12	83.5	3.9*	2.5*	68.4	0.33	13.4*
Cc1cccc(NC(=O)c2sc3nc4c(c(-c5cccs5)c3c2N)CN(C)CC4)c1	81.2	51.7	32.0	14.9*	-0.02	56.8
CCN(c1ccc(NC(=O)COC(=O)CCC(=O)c2ccc(F)cc2)cc1)C(C)C	.	94.0	97.4	.	-0.03	.
Cc1c(C)n(C)c2ccc(C(=O)Nc3cccc4ccccc34)cc12	.	88.9	72.5	.	-0.37	.
CCOCC(=O)Nc1cccc(OC)c1	95.6	93.4	95.3	90.6	0.41	28.2*
O=C(Nc1ccc(N2CCN(C(=O)c3ccco3)CC2)c(Cl)c1)c1cc2ccccc2o1	43.4*	2.8*	3.2*	7.9*	-3.13*	36.8*
Cc1ccc(-c2ccc(/C=C3\C(=O)ON=C3c3ccccc3)o2)c([N+](=O)[O-])c1	.	36.1	51.9	.	0.04	.
COc1cc(CC(=O)OCC(=O)Nc2cc([N+](=O)[O-])ccc2Cl)cc(OC)c1OC	.	97.8	92.9	.	.	.
CCCCCCOc1ccc(/C=c2\s/c(=C(/C#N)C(=O)NCc3ccco3)n(-c3ccccc3)c2=O)cc1	.	4.7*	7.0	.	.	.
CC(C)c1[nH]nc2c1C(c1cccs1)C(C#N)=C(N)O2 (stereo unspecified)	80.0	56.8	58.0	70.9	0.1	39.8*
Cc1nnc(SCc2ccccc2)nc1/C=C/NOCc1ccc(Cl)cc1Cl	91.0	91.6	83.6	72.5	1.28	2.3*
Cc1ccccc1Nc1nc(N)nc(CSc2nc3ccccc3c(=O)n2C)n1	100.2	90.2	75.4	100.3	-3.11*	94.5
Cc1ccc(NC(=O)/C(=C/c2cccc(Br)c2)NC(=O)c2ccco2)cc1	.	89.9	83.5	.	.	.
CCNC(=S)N(CCc1c(C)[nH]c2ccccc12)Cc1cc(OC)c(OC)c(OC)c1	.	72.8	66.6	.	.	.
Cc1cc(C)c(NC(=O)C2CCN(c3cnccn3)CC2)c(C)c1	98.1	100.1	99.0	88.0	0.22	90.8
COc1cc2c(cc1OC)C(c1ccc(-c3ccccc3Cl)o1)=NCC2	81.5	16.4	16.9	67.8	-0.29	29.5*
CCCc1ccc(Oc2c(-c3ccc(O)c(C)c3O)n[nH]c2C)cc1	95.8	86.8	83.9	23.9*	-1.11	21.1*
CCSCCc1nnc(NC(=O)Nc2cccc(C(F)(F)F)c2)s1	.	4.5*	3.7*	.	.	.
Cc1ccc2cc(CN(Cc3ccc(F)cc3)Cc3nnnn3C3CCCC3)c(=O)[nH]c2c1	101.2	84.0	71.4	64.4	-1.3	35.9*
Cc1ccccc1Sc1ncnc2onc(C)c12	96.5	82.3	82.5	81.1	0.68	43.4
CCCCN(C(=N)N1CCCCC1)c1nc(C)c([N+](=O)[O-])c(=O)[nH]1	.	95.5	97.3	.	1.04	.
CCOC(=O)C1CCN(CC(O)COc2ccc(C(C)(C)CC)cc2)CC1 (stereo unspecified)	97.5	58.7	60.0	87.5	-0.33	25.7*
Cc1ccc(C(C)C)c(OCC(=O)Nc2ccc3c(c2)nc(CN2CCCC2)n3C)c1	90.8	3.4*	2.5*	25.3*	-0.31	80.7
CCOC(=O)c1cn(-c2nc(-c3ccc(Cl)c(Cl)c3)cs2)c2c(F)c(N3CCOCC3)c(F)cc2c1=O	.	1.7*	1.2*	.	0.32	.
CC1(C)CC(=O)C2=C(C1)Nc1ccccc1N=C2	99.2	78.0	61.2	87.8	.	0.3*

Compound activity: PubChem, several laboratories
